One experiment relates to PC-3. The experiment is described as follows: Cytotoxicity against human PC3 cells after 72 hrs by Alamar blue assay. Type of experiment: functional, cell-based. Conditions: PC-3, 72 h.
The test system of experiment [1] is MCF7. The experiment is described as follows: Cytotoxicity against human MCF7 cells at 10 uM after 72 hrs by Alamar blue assay. Type of experiment: functional, cell-based. (In general: The colour change of resazurin is a common sign of viable cells or microbes.)
Experiment [2] concerns NCI-H460. Description: Cytotoxicity against human NCI-H460 cells at 10 uM after 72 hrs by Alamar blue assay. Type of experiment: functional, cell-based.
The test system of experiment [3] is MDA-MB-231. Description: Cytotoxicity against human MDA-MB-231 cells after 72 hrs by Alamar blue assay. Particulars: MDA-MB-231, 72 h. Type of experiment: functional, cell-based.
Experiment [4] has as its system NCI-H460. The experiment is described as follows: Cytotoxicity against human NCI-H460 cells after 72 hrs by Alamar blue assay. Particulars: NCI-H460, 72 h. Type of experiment: functional, cell-based.
A further experiment has as its system MIA PaCa-2. Description: Cytotoxicity against human MIAPaCa2 cells after 72 hrs by Alamar blue assay. The class given is functional, cell-based. Conditions: MIA PaCa-2, 72 h.
The test system of experiment [5] is MCF7. The experiment is described as follows: Cytotoxicity against human MCF7 cells after 72 hrs by Alamar blue assay. Type of experiment: functional, cell-based. Particulars: MCF7, 72 h.
The subject of another experiment is PC-3M. The experiment is described as follows: Cytotoxicity against human PC3M cells at 10 uM after 72 hrs by Alamar blue assay. Type of experiment: functional, cell-based.
Experiment [6] concerns MDA-MB-231. The experiment is described as follows: Cytotoxicity against human MDA-MB-231 cells at 10 uM after 72 hrs by Alamar blue assay. The class given is functional, cell-based.
In experiment [7] the test system is MDA-MB-231. Description: Antiproliferative activity against human MDA-MB-231 cells after 72 hrs by Alamar blue assay. Type of experiment: functional, cell-based. Conditions: MDA-MB-231, 72 h. An outline of the steps:
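alamarBlue proliferation/survival read-out in MDA-MB-231 after 72 h exposure. Reagent added to 10% final, 4 h incubation, fluorescence at ex 560/em 590 nm as percent of DMSO vehicle; IC50 and IC25 reported as mean ± error.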

Experiment [8] in a line: Cytotoxicity against human PC3M cells after 72 hrs by Alamar blue assay. Particulars: PC-3M. The class given is functional, cell-based.
Experiment [9] deals with MDA-MB-231. The experiment is described as follows: Inhibition of human MDA-MB-231 cell migration at 5 uM after 40 hrs by wound-healing assay. Type of experiment: functional, cell-based. An outline of the steps:
(§1)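 Wound-healing assay: MDA-MB-231 cells grown in DMEM/Ham's F-12 with 10% FBS and gentamicin (50 μg/mL) at 37 °C, 5% CO2. Cells seeded at 150 000/well and grown 24 h to >90% confluent monolayer. Monolayer scratched with toothpick, washed with PBS, fresh medium added, compound in DMSO added in duplicate, 40 h. LY294002 7.5 μM positive control. Wound area measured by ImageJ from three photos per well.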

Experiment [10] relates to MDA-MB-231. Description: Inhibition of human MDA-MB-231 cell migration after 40 hrs by wound-healing assay. Type of experiment: functional, cell-based. Conditions: MDA-MB-231, 40 h. The method, boiled down:
as §1

The test system of a further experiment is WI-38. The experiment is described as follows: Cytotoxicity against human WI38 cells after 72 hrs by Alamar blue assay. The class given is cell-based. Particulars: WI-38, 72 h.
The test system of experiment [11] is SF-268. The experiment is described as follows: Cytotoxicity against human SF268 cells after 72 hrs by Alamar blue assay. The class given is functional, cell-based. Particulars: SF-268, 72 h.
The subject of experiment [12] is SF-268. The experiment is described as follows: Cytotoxicity against human SF268 cells at 10 uM after 72 hrs by Alamar blue assay. Type of experiment: functional, cell-based.
The subject of experiment [13] is MDA-MB-231. Description: Inhibition of human MDA-MB-231 cell migration at 2 uM after 40 hrs by wound-healing assay. Type of experiment: functional, cell-based. The method, boiled down:
as §1

SMILES strings stand for the structures. The source made the active and inactive calls. The rule behind the calls is not given here. Where only a bound is given, the exact number is not on record here.

This note sets out measurements from ChEMBL document CHEMBL1833914, “Smardaesidins A-G, isopimarane and 20-nor-isopimarane diterpenoids from Smardaea sp., a fungal endophyte of the moss Ceratodon purpureus” (J Nat Prod, 2011).

By IC50 is commonly meant the concentration at which inhibition is half-maximal. Low readings indicate inhibition by little substance, high ones a need for much substance. By IC25 is commonly meant the concentration at which the effect reaches the 25% level. Take `C=C[C@]1(C)C=C2C(=O)[C@@]3(O)OC(=O)[C@@]4(CCCC(C)(C)[C@H]34)[C@@]2(O)[C@H](O)C1` [SPHAEROPSIDIN D]: the IC50 was 9600 nM with PC-3; 3700 nM in the experiment on MDA-MB-231 [3]; greater than 10000 nM in the experiment on NCI-H460 [4]; 9000 nM with MIA PaCa-2; greater than 10000 nM in the experiment with MCF7 [5]; greater than 5000 nM in the experiment on MDA-MB-231 [7]. The IC50 in experiment [8] was greater than 10000 nM; with MDA-MB-231 [10], 4800 nM; with WI-38, greater than 10000 nM; in the experiment on SF-268 [11], 7500 nM. The outcome in the experiment on MCF7 [1], in the experiment on NCI-H460 [2], in the experiment on PC-3M, in the experiment on MDA-MB-231 [6] and in the experiment on SF-268 [12] was Active. In addition, in the experiment with MDA-MB-231 [7], the IC25 is greater than 5000 nM. The inhibition result in the experiment with MDA-MB-231 [9] is “Active”.
`C=C[C@]1(C)C=C2C(=O)[C@@]3(OC(C)=O)OC(=O)[C@@]4(CCCC(C)(C)[C@H]34)[C@@]2(O)CC1`: the result in the experiment on MCF7 [1], in the experiment on NCI-H460 [2], with PC-3M, in the experiment with MDA-MB-231 [6] and with SF-268 [12] was Active. The half-inhibitory concentration (IC50) was found to be 2500 nM with MDA-MB-231 [3]; 2800 nM in the experiment on NCI-H460 [4]; 2000 nM in the experiment with MCF7 [5]; 2700 nM in experiment [8]; 4900 nM in the experiment with SF-268 [11].
Take `COc1cccc2c1C(=O)c1c(O)c3c(c(O)c1C2=O)C[C@@](O)(C(=O)CO)C[C@@H]3O[C@H]1C[C@H](N)[C@H](O)[C@H](C)O1` [DOXORUBICIN]: the IC50 amounted to 300 nM in the experiment on PC-3; 500 nM in the experiment on MDA-MB-231 [3]; 300 nM with NCI-H460 [4]; 300 nM in the experiment on MIA PaCa-2; 400 nM in the experiment on MCF7 [5]; 800 nM in the experiment with WI-38. Half-maximal inhibition in the experiment with SF-268 [11] (IC50) was put at 600 nM.
For the molecule `C=C[C@]1(C)C=C2C(=O)[C@@]3(O)OC(=O)[C@@]4(CCCC(C)(C)[C@H]34)[C@@]2(O)CC1` [SPHAEROPSIDIN A], the IC50 turned out to be 2500 nM in the experiment with PC-3; 1400 nM in the experiment with MDA-MB-231 [3]; 1900 nM in the experiment on NCI-H460 [4]; 2000 nM with MIA PaCa-2; 3000 nM in the experiment on MCF7 [5]; 3000 nM in the experiment with MDA-MB-231 [7]. Moreover, the IC50 was determined as 2400 nM in [8], 1500 nM in the experiment on MDA-MB-231 [10], 3700 nM with WI-38 and 2100 nM with SF-268 [11]. The result in the experiment on MCF7 [1], with NCI-H460 [2], in the experiment on PC-3M, with MDA-MB-231 [6] and in the experiment on SF-268 [12] was Active. This molecule had an IC25 in the experiment with MDA-MB-231 [7] of 1500 nM. For the same molecule, in the experiment on MDA-MB-231 [13], the inhibition result was “Active”.
